The list is not random: actives were taken first. Their share in the collection is about 2.6%.
ABHD5-PLIN5 inh – ABHD5-PLIN5 interaction inhibitors, primary screen, cell lysate, split luciferase complementation, luminescence; Split G. princeps luciferase complementation, 4 h; 360,000 compounds, 0.78% hits; Perilipin-5 (Homo sapiens) + 1-acylglycerol-3-phosphate O-acyltransferase ABHD5 (Homo …; inhibition, % at 4 µM;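 active means inhibition above the mean inhibition across every tested compound plus 3 SD, cut at about 22% in these data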;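 further: 0% = DMSO only wells and the 100% control is not disclosed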
NadD block – inhibitors of S. aureus NadD, primary screen, biochemical, colorimetric, uHTS; AID 602399, 2012; 360,000 compounds, 0.78% hits; purified NadD enzyme, colorimetric absorbance read-out; inhibition, % at 20 µM; Nicotinate-nucleotide adenylyltransferase NadD (Staphylococcus aureus N315); in the data active means inhibition above about 26%
rCAG RNA binder – binders of r(CAG) RNA repeats, primary screen, biochemical, fluorescence; AID 651821, 2012; inhibition, % at 3 µM; r(CAG) RNA repeat, TO-PRO-1 dye displacement fluorescence; 370,000 compounds, 1.3% hits;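 active means inhibition above the plate cutoff, the mean of all test compounds on that plate plus 3 SD, cut at about 35% in these data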;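 further: 0% = DMSO alone and 100% = 100 µM mitoxantrone as full dye displacement; higher means more dye released from RNA so lower well fluorescence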
core dimer inh – inhibitors of HCV core protein dimerization, primary screen, biochemical, TR-FRET, high-throughput. TR-FRET GST/Flag-core106 dimerization, 1536-well. inhibition, % at 5 µM. 300,000 compounds, 0.33% hits. AID 1899, 2009;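 active means inhibition above the mean of all tested compounds plus 3 SD, set per screening campaign, cut at about 45% in these data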
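Assay system: GST-tagged and Flag-tagged HCV core protein residues 1-106 / Times: compound-protein-antibody incubation 4 h at 22.5 °C / Signal: time-resolved FRET, ex 340 nm, em 617 and 671 nm / Evaluation: % inhibition based on acceptor/donor emission ratio / Benchmarks: wells lacking GST-core106 and wells with excess unlabelled core106 / Repeats: singlicate, one well per compound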
ABHD5-PLIN5 conf – ABHD5-PLIN5 interaction inhibitors, confirmation, biochemical, luminescence; shares compounds with ABHD5-PLIN5 inh; 2,200 compounds, 67% hits; inhibition, % at 4 µM; in the data active means inhibition above about 23%;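 further: 0% = DMSO vehicle wells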
HNF4 split-luc – HNF4 dimerization inhibitors, counter-screen for ABHD5-PLIN5 interaction inhibitor project, biochemical, split-luciferase complementation, luminescence. shares compounds with ABHD5-PLIN5 inh. inhibition, % at 4 µM. 2,200 compounds, 77% hits;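 active means mean inhibition across replicate wells exceeding the computed hit threshold, cut at about 13% in these data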;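 further: light from luciferase halves that rejoin when HNF4 fusion proteins dimerize; 0% = DMSO only wells and the 100% control is not given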
Target sequence (P41235 whole entry, looked up, the tested form may be a part): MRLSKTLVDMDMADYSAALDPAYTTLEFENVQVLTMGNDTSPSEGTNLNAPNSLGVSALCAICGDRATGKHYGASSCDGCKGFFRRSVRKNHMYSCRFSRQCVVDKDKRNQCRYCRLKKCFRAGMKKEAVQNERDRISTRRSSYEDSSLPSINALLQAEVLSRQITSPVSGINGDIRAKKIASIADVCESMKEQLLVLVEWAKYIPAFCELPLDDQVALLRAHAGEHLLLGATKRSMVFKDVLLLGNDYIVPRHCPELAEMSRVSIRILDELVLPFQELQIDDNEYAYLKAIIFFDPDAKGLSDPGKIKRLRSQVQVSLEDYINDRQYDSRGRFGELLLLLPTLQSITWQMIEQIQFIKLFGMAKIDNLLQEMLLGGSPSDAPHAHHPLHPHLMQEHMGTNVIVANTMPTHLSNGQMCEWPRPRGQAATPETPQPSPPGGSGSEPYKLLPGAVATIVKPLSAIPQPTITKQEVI
Active calls of the source: *; . = not tested or not shown.

SMILES | ABHD5-PLIN5 inh | NadD block | rCAG RNA binder | core dimer inh | ABHD5-PLIN5 conf | HNF4 split-luc
CC(C)(C)Nc1nc(Cl)nc(N(C#N)CN2C(=O)c3ccccc3S2(=O)=O)n1 | 33* | 1 | 6 | -1 | 30* | 24*
COc1cccc(C(=O)Nc2ccc(S(=O)(=O)Nc3onc(C)c3C)cc2)c1 | 3 | -2 | 16 | 1 | . | .
CC(C)(C)OC(=O)N[C@@H](Cc1ccccc1)c1nnc(S(=O)(=O)Cc2cccc(F)c2)o1 | . | . | . | 2 | . | .
COC(=O)[C@]12C=CCN1[C@@H](c1ccc(C(F)(F)F)cc1)c1c(c3ccccc3n1S(=O)(=O)c1ccc(C)cc1)C2 | . | . | 26 | . | . | .
C[C@@H]1CN([C@@H](C)CO)C(=O)CCCn2nncc2CO[C@H]1CN(C)C(=O)Nc1ccc(N2CCN(C)CC2)cc1 | . | . | 2 | . | . | .
CN(C)c1nc(N(C)C)nc(N(C#N)CN2C(=O)c3ccccc3S2(=O)=O)n1 | 3 | -6 | -2 | -2 | . | .
COC(=O)[C@]12C[C@H](CC(=O)N3CCC(c4ccccc4)CC3)C(=O)N(Cc3ccco3)C1=C[C@H](C(C)C)O[C@@H]2C1CC1 | . | . | 1 | . | . | .
COc1ccc(/C=C/C(=O)c2c(O)c(OC)c3occc3c2OC)cc1 | 49* | -3 | 10 | . | 79* | 65*
CCCC(=O)NC1=C(Cl)C(=O)c2ccccc2C1=O | 48* | 7 | 1 | . | 64* | 101*
Cc1ccc(C2CC(c3cccs3)=NN2C(=O)c2ccc(Br)o2)cc1 (centres undefined) | 25* | 8 | 9 | 34 | 45* | 58*
C[C@@H]1CN([C@H](C)CO)C(=O)CCCn2cc(nn2)CO[C@H]1CN(C)S(=O)(=O)c1cn(C)cn1 | . | . | 2 | . | . | .
Nc1ccc(OC(=O)Nc2ccc(O)cc2)cc1 | -17 | -5 | 0 | 3 | . | .
Cc1ccccc1Cn1cc(CN2[C@H](C)COc3cc(Br)ccc3S2(=O)=O)nn1 | . | . | 2 | . | . | .
O=C(Nc1ccc2c(c1)OCCO2)C(c1ccccc1)n1c(=O)c(-c2ccco2)nc2ccccc21 (centres undefined) | 18 | . | 27 | . | . | .
CCCCCCCCN1C(=O)[C@H](CC(=O)NCc2ccc(C)o2)C[C@@]2(C(=O)OCC)CCC=C12 | 31* | . | 2 | . | 28* | 16*
Cc1ccsc1/C=N/NC(=O)CNC(=O)c1cccc([N+](=O)[O-])c1C | 25* | 0 | 0 | 5 | 2 | 0
Cc1ccccc1Oc1nc2c(C)cccn2c(=O)c1/C=C(\C#N)C(=O)NC1CCS(=O)(=O)C1 (centres undefined) | 46* | -9 | -3 | 8 | 62* | 49*
COC(=O)C[C@@H]1CC[C@@H]2[C@@H](COc3ccc(NC(=O)Nc4ccccc4)cc3C(=O)N2C)O1 | . | . | 4 | . | . | .
O=C(/C=C/c1ccc2c(c1)OCO2)c1cccnc1 | 28* | -4 | 6 | 7 | 63* | 54*
Cc1nc2ccccc2n1CC(O)Cn1c2ccccc2c2ccccc21 (centres undefined) | 29* | 12 | 3 | -10 | 9 | 25*
O=C(/C(=N\O)n1cncn1)c1ccc(Cl)cc1Cl | -1 | 1 | 1 | -2 | . | .
O=C1/C(=C\c2ccc(Cl)c(Cl)c2)CN(C(=O)CCN2CCOCC2)C/C1=C/c1ccc(Cl)c(Cl)c1 | 99* | 7 | 6 | . | 103* | 108*
COc1cc(OC)cc(C(=O)NC(=S)N(Cc2ccccc2)C(C)C)c1 | 45* | -10 | 2 | -1 | 70* | -10
COc1cccc(-c2sc3ccccc3c2-c2ccc(OCCN3CCCCC3)cc2)c1 | 29* | 3 | . | . | 9 | -6
Cc1cc(C)c(C)c(S(=O)(=O)N2CCC(C(=O)N3CCCC3)CC2)c1C | -4 | -1 | 2 | . | . | .
SMILES | ABHD5-PLIN5 inh | NadD block | rCAG RNA binder | core dimer inh | ABHD5-PLIN5 conf | HNF4 split-luc
O=C1CCC/C1=C\c1ccccc1 | 5 | -4 | -1 | 1 | . | .
CCSC1(SCC)N=C(N)C2(C#N)C(c3ccc(OC)c(OC)c3OC)C12C#N (centres undefined) | 25* | -6 | 0 | 0 | 78* | 72*
CC1=C(C)CS(=O)N(S(=O)(=O)c2ccc(Cl)cc2)C1 (centres undefined) | 80* | 16 | 2 | 4 | 93* | 109*
CC(C)C[C@H]1CN([C@@H](Cc2ccccc2)CN2CCC[C@H]2CN2C(=O)C(=O)NC[C@@H]2Cc2ccccc2)C(=O)C(=O)N1CC1CCCCCC1 | . | . | 3 | . | . | .
Cc1cccc(C)c1NC(=O)C(CCc1ccccc1)N1CCN(CCN(C)C)CC1 (centres undefined) | . | . | 3 | . | . | .
CC1(C(=O)NS(=O)(=O)c2cccc(Cl)c2)CCN1C(=O)C1(c2ccccc2)CC1 (centres undefined) | -7 | 0 | 9 | . | . | .
O=C1Cc2ccccc2Sc2c(OCCN3CCCCC3)cccc21 | 25* | 0 | -3 | -16 | 4 | 12
CCCCN1C(=O)/C(=C/C=C2\SCCN2C)SC1=S | 30* | 6 | -66 | . | 25* | 21*
CSCCC(C(=O)Nc1c(C)cccc1C)n1c(-c2cnc(C)cn2)nc2ccccc21 (centres undefined) | 4 | . | 1 | . | . | .
Cc1noc(NS(=O)(=O)c2ccc(NC(=O)CSc3ncccn3)cc2)c1C | -5 | -1 | 1 | -1 | . | .
COc1cccc(CO[C@H]2C=C[C@@H](c3ccccc3)O[C@@H]2COC(C)=O)c1 | . | . | 3 | . | . | .
COc1ccc(-c2cc(N)n(S(=O)(=O)c3c(F)c(F)c(F)c(F)c3F)n2)cc1OC | 30* | -3 | 22 | 9 | 50* | 6
CCOC(=O)C1(C(=O)OCC)COC(=O)C1CN1Cc2cc3ccccc3nc2C1 (centres undefined) | 46* | 2 | 10 | . | 29* | 89*
O=C(/C=C/c1c(F)cccc1Cl)c1ccc(F)cc1 | 31* | 2 | 5 | 7 | 95* | 91*
CC(=O)C1=C(C)N(Cc2ccc(Br)cc2)C(=S)NC1c1cccc(Br)c1 (centres undefined) | . | . | 3 | . | . | .
O=C(/C=C/c1cccc([N+](=O)[O-])c1)Nc1ccc(NC(=O)c2cccs2)cc1 | -7 | 14 | 2 | 37 | . | .
Cn1cnc([N+](=O)[O-])c1S(=O)(=O)c1ccc(Cl)cc1 | 49* | -7 | 3 | . | 75* | 98*
CC(=O)OC1CCC2(C)C(CCC3C4CC=C(C(C)=O)C4(C)OC(=O)CC32)C1 (centres undefined) | 61* | 3 | 0 | . | 88* | 93*
COc1cc(/C=C/[N+](=O)[O-])ccc1OC(=O)/C=C/c1ccc(F)cc1 | 30* | 8 | 7 | 20 | 49* | 73*
